Laboratory results reported in ChEMBL document CHEMBL1140227, “Histone deacetylase inhibitors through click chemistry” (J Med Chem, 2008).

Experiments:
MOLT-4 = test: Growth inhibition of human MOLT4 cells at 10 uM relative to control; type: functional; details: values are per cent of control
Procedure, shortened: (§1)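 Single-dose preliminary screen in the NCI human cancer cell line panel, run by the NIH. Percent inhibition of cell line growth was calculated by comparison with untreated samples.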

KM12 = test: Growth inhibition of human KM12 cells at 10 uM relative to control; type: functional; details: values are per cent of control; procedure, shortened: as §1
SNB-19 = test: Growth inhibition of human SNB19 cells at 10 uM relative to control; type: functional; details: values are per cent of control; procedure, shortened: as §1
RXF 393 = test: Growth inhibition of human […] cells; type: functional
CAKI-1 = test: Growth inhibition of human Caki1 cells at 10 uM relative to control; type: functional; details: values are per cent of control; procedure, shortened: as §1
SF-268 = test: Growth inhibition of human SF268 cells at 10 uM relative to control; type: functional; details: values are per cent of control; procedure, shortened: as §1
Leukemia cell = test: cells; type: functional; details: Homo sapiens
K562 = test: Growth inhibition of human K562 cells at 10 uM relative to control; type: functional; details: values are per cent of control; procedure, shortened: as §1
NCI-H23 = test: Growth inhibition of human NCI-H23 cells at 10 uM relative to control; type: functional; details: values are per cent of control; procedure, shortened: as §1
Melanoma cell = test: cells; type: functional; details: Homo sapiens
Malme-3M = test: Growth inhibition of human MALME-3M cells at 10 uM relative to control; type: functional; details: values are per cent of control; procedure, shortened: as §1
cells [1] = type: functional; details: Homo sapiens, Cancer cell lines
IGROV-1 = test: Growth inhibition of human IGROV1 cells at 10 uM relative to control; type: functional; details: values are per cent of control; procedure, shortened: as §1
NCI/ADR-RES = test: Growth inhibition of human NCI/ADR-RES cells at 10 uM relative to control; type: functional; details: values are per cent of control; procedure, shortened: as §1
A498 = test: Growth inhibition of human A498 cells at 10 uM relative to control; type: functional; details: values are per cent of control; procedure, shortened: as §1
U-251 = test: Growth inhibition of human U251 cells at 10 uM relative to control; type: functional; details: values are per cent of control
Procedure, shortened: (§2)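 Single-dose NCI human tumour cell line screen, run by the NIH. Percent inhibition of cell line growth was calculated by comparison with untreated samples.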

UO-31 = test: Growth inhibition of human UO31 cells at 10 uM relative to control; type: functional; details: values are per cent of control; procedure, shortened: as §2
OVCAR-3 = test: Growth inhibition of human OVCAR-3 cells at 10 uM relative to control; type: functional; details: values are per cent of control; procedure, shortened: as §1
UACC-62 = test: Growth inhibition of human UACC62 cells at 10 uM relative to control; type: functional; details: values are per cent of control; procedure, shortened: as §2
Histone deacetylase 1 = Histone deacetylase 1 (Homo sapiens, UniProt Q13547); test: Inhibition of human HDAC1
Chain of Histone deacetylase 1 (Q13547 whole entry): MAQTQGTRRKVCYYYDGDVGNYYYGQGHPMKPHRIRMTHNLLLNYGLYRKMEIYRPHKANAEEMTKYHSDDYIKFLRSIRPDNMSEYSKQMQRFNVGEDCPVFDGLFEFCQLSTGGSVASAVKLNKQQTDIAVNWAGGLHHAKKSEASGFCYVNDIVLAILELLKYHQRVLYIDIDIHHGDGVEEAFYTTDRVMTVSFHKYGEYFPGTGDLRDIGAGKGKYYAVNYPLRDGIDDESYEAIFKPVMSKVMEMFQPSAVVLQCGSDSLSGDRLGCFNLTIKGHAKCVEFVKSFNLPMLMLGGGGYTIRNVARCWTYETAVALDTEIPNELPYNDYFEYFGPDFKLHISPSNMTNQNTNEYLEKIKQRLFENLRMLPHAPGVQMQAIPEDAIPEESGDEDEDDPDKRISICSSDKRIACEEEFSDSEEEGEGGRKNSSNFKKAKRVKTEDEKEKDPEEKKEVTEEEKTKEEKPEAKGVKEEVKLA

cells [2] = type: functional; details: Homo sapiens, Cancer cell lines; remark: listed apart in the source
MDA-MB-435 = test: Growth inhibition of human MDA-MB-435 cells at 10 uM relative to control; type: functional; details: values are per cent of control; procedure, shortened: as §1
OVCAR-4 = test: Growth inhibition of human OVCAR4 cells at 10 uM relative to control; type: functional; details: values are per cent of control; procedure, shortened: as §1
SF-539 = test: Growth inhibition of human SF539 cells at 10 uM relative to control; type: functional; details: values are per cent of control; procedure, shortened: as §1
NCI-H322M = test: Growth inhibition of human NCI-H322M cells at 10 uM relative to control; type: functional; details: values are per cent of control; procedure, shortened: as §1
SK-MEL-28 = test: Growth inhibition of human SK-MEL-28 cells at 10 uM relative to control; type: functional; details: values are per cent of control; procedure, shortened: as §1
M14 = test: Growth inhibition of human M14 cells at 10 uM relative to control; type: functional; details: values are per cent of control; procedure, shortened: as §1
EKVX = test: Growth inhibition of human EKVX cells at 10 uM relative to control; type: functional; details: values are per cent of control; procedure, shortened: as §1
786-0 = test: Growth inhibition of human 786-0 cells at 10 uM relative to control; type: functional; details: values are per cent of control; procedure, shortened: as §1
OVCAR-5 = test: Growth inhibition of human OVCAR5 cells at 10 uM relative to control; type: functional; details: values are per cent of control; procedure, shortened: as §1
[3] = Growth inhibition of human RPMI8266 cells at 10 uM relative to control; type: functional; details: values are per cent of control; procedure, shortened: as §1
cells [4] = type: functional; details: Homo sapiens, Cancer cell lines; remark: listed apart in the source
TK-10 = test: Growth inhibition of human TK10 cells; type: functional
Procedure, shortened: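 NCI five-dose screen, run by the NIH. Each drug was tested at five concentrations alongside a control, using two microtiter plates per cell line. SAHA was included as the standard.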

NCI-H226 = test: Growth inhibition of human NCI-H226 cells at 10 uM relative to control; type: functional; details: values are per cent of control; procedure, shortened: as §1

## O=C(/C=C/c1cn(C/C=C/c2ccccc2)nn1)NO
MOLT-4
  growth, % of control at 10 µM: -7.12%
KM12
  growth, % of control at 10 µM: 8.61%
SNB-19
  growth, % of control at 10 µM: -12.4%
RXF 393
  GI50: < 10 nM
CAKI-1
  growth, % of control at 10 µM: 7.42%
SF-268
  growth, % of control at 10 µM: -0.08%
Leukemia cell
  inhibition at 10 µM: -6%
K562
  growth, % of control at 10 µM: -10.9%
NCI-H23
  growth, % of control at 10 µM: 21.4%
Melanoma cell
  inhibition at 10 µM: -43%
Malme-3M
  growth, % of control at 10 µM: -28.7%
Cells [1]
  inhibition at 10 µM: -18%
IGROV-1
  growth, % of control at 10 µM: -13.8%
NCI/ADR-RES
  growth, % of control at 10 µM: -14.2%
A498
  growth, % of control at 10 µM: -74.4%
U-251
  growth, % of control at 10 µM: -89.9%
UO-31
  growth, % of control at 10 µM: 0.73%
OVCAR-3
  growth, % of control at 10 µM: -16.2%
UACC-62
  growth, % of control at 10 µM: -71.2%
Histone deacetylase 1
  IC50: 104 nM
Cells [2]
  inhibition at 10 µM: 1%
MDA-MB-435
  growth, % of control at 10 µM: 21.3%
OVCAR-4
  growth, % of control at 10 µM: 55.7%
SF-539
  growth, % of control at 10 µM: 5.16%
NCI-H322M
  growth, % of control at 10 µM: 9.59%
SK-MEL-28
  growth, % of control at 10 µM: -15%
M14
  growth, % of control at 10 µM: 1.63%
EKVX
  growth, % of control at 10 µM: 23.7%
786-0
  growth, % of control at 10 µM: -36.1%
OVCAR-5
  growth, % of control at 10 µM: 1.43%
[3]
  growth, % of control at 10 µM: -13.9%
Cells [4]
  growth percent at 10 µM: -20%
TK-10
  GI50: 495 nM
NCI-H226
  growth, % of control at 10 µM: 23.7%
